{"source": "ChEMBL document CHEMBL5303300", "about": "“EUbOPEN Chemogenomics Library - Multiplex” (2023)", "test_system": "Fibroblast", "experiment": "Multiplex assay against human fibroblast", "type": "toxicity, cell-based", "conditions": "number of replicates 2", "outline": "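Four dyes were applied at seeding to live cells: Hoechst33342, BioTracker Green Microtubule Cytoskeleton Dye, MitoTracker Red and Annexin V Alexa Fluor 680. Imaging after compound addition used a CQ1 microscope at 37°C and 5% CO2. CellPathfinder machine-learning gating then sorted cells into Hoechst high-intensity objects or normal cells, normal cells into healthy, pyknosed or fragmented nuclei, and pyknosed cells into mitotic or apoptotic, with tubulin, mitochondrial-mass and membrane-permeability phenotypes given as per cents of healthy-nucleus cells.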", "key": {"[1]": {"conditions": "12 h, 1 µM, compound concentration 1 uM"}, "[2]": {"conditions": "12 h, 10 µM, compound concentration 10 uM"}, "[3]": {"conditions": "24 h, 1 µM, compound concentration 1 uM"}, "[4]": {"conditions": "24 h, 10 µM, compound concentration 10 uM"}, "[5]": {"conditions": "48 h, 1 µM, compound concentration 1 uM"}, "[6]": {"conditions": "48 h, 10 µM, compound concentration 10 uM"}}, "note": "Values joined by “and” are separate entries in the source; they are usually repeats but may differ in a detail not shown here. Equal values may be shown once.", "data": [{"compound": "CSc1cc2c(cc1C(F)(F)F)N(C(=O)Nc1cccnc1)CC2", "values": [{"measurement": "Population Apoptotic (%)", "setting": "[1]", "result": "50% and 34%"}, {"measurement": "Population Fragmented Nuclei (%)", "setting": "[1]", "result": "9% and 17%"}, {"measurement": "Population Healthy Nuclei (%)", "setting": "[1]", "result": "75% and 64%"}, {"measurement": "Population Hoechst High Intensity Objects (%)", "setting": "[1]", "result": 0, "unit": "%"}, {"measurement": "Population Membrane Permeable-Phenotype (%)", "setting": "[1]", "result": "6% and 2%"}, {"measurement": "Population Mitochondria Different-Phenotype (%)", "setting": "[1]", "result": "0% and 2%"}, {"measurement": "Population Mitotic Cells (%)", "setting": "[1]", "result": "50% and 65%"}, {"measurement": "Population Normal (%)", "setting": "[1]", "result": 100, "unit": "%"}, {"measurement": "Population Pyknosed Nuclei (%)", "setting": "[1]", "result": "15% and 17%"}, {"measurement": "Population Tubulin-Different-Phenotype (%)", "setting": "[1]", "result": "5% and 10%"}, {"measurement": "Total Cell Count", "setting": "[1]", "result": "144 and 180"}, {"measurement": "Population Apoptotic (%)", "setting": "[2]", "result": "22% and 26%"}, {"measurement": "Population Fragmented Nuclei (%)", "setting": "[2]", "result": "4% and 13%"}, {"measurement": "Population Healthy Nuclei (%)", "setting": "[2]", "result": "84% and 71%"}, {"measurement": "Population Hoechst High Intensity Objects (%)", "setting": "[2]", "result": 0, "unit": "%"}, {"measurement": "Population Membrane Permeable-Phenotype (%)", "setting": "[2]", "result": "2% and 5%"}, {"measurement": "Population Mitochondria Different-Phenotype (%)", "setting": "[2]", "result": 0, "unit": "%"}, {"measurement": "Population Mitotic Cells (%)", "setting": "[2]", "result": "77% and 73%"}, {"measurement": "Population Normal (%)", "setting": "[2]", "result": 100, "unit": "%"}, {"measurement": "Population Pyknosed Nuclei (%)", "setting": "[2]", "result": "11% and 15%"}, {"measurement": "Population Tubulin-Different-Phenotype (%)", "setting": "[2]", "result": "8% and 2%"}, {"measurement": "Total Cell Count", "setting": "[2]", "result": "162 and 152"}, {"measurement": "Population Apoptotic (%)", "setting": "[3]", "result": "42% and 51%"}, {"measurement": "Population Fragmented Nuclei (%)", "setting": "[3]", "result": "5% and 14%"}, {"measurement": "Population Healthy Nuclei (%)", "setting": "[3]", "result": "80% and 65%"}, {"measurement": "Population Hoechst High Intensity Objects (%)", "setting": "[3]", "result": 0, "unit": "%"}, {"measurement": "Population Membrane Permeable-Phenotype (%)", "setting": "[3]", "result": "1% and 4%"}, {"measurement": "Population Mitochondria Different-Phenotype (%)", "setting": "[3]", "result": 0, "unit": "%"}, {"measurement": "Population Mitotic Cells (%)", "setting": "[3]", "result": "57% and 48%"}, {"measurement": "Population Normal (%)", "setting": "[3]", "result": "100% and 99%"}, {"measurement": "Population Pyknosed Nuclei (%)", "setting": "[3]", "result": "13% and 20%"}, {"measurement": "Population Tubulin-Different-Phenotype (%)", "setting": "[3]", "result": "9% and 11%"}, {"measurement": "Total Cell Count", "setting": "[3]", "result": "142 and 185"}, {"measurement": "Population Apoptotic (%)", "setting": "[4]", "result": "20% and 33%"}, {"measurement": "Population Fragmented Nuclei (%)", "setting": "[4]", "result": "9% and 15%"}, {"measurement": "Population Healthy Nuclei (%)", "setting": "[4]", "result": "81% and 73%"}, {"measurement": "Population Hoechst High Intensity Objects (%)", "setting": "[4]", "result": 0, "unit": "%"}, {"measurement": "Population Membrane Permeable-Phenotype (%)", "setting": "[4]", "result": "4% and 3%"}, {"measurement": "Population Mitochondria Different-Phenotype (%)", "setting": "[4]", "result": 0, "unit": "%"}, {"measurement": "Population Mitotic Cells (%)", "setting": "[4]", "result": "80% and 66%"}, {"measurement": "Population Normal (%)", "setting": "[4]", "result": 100, "unit": "%"}, {"measurement": "Population Pyknosed Nuclei (%)", "setting": "[4]", "result": "8% and 11%"}, {"measurement": "Population Tubulin-Different-Phenotype (%)", "setting": "[4]", "result": "9% and 3%"}, {"measurement": "Total Cell Count", "setting": "[4]", "result": "173 and 156"}, {"measurement": "Population Apoptotic (%)", "setting": "[5]", "result": "55% and 70%"}, {"measurement": "Population Fragmented Nuclei (%)", "setting": "[5]", "result": "14% and 16%"}, {"measurement": "Population Healthy Nuclei (%)", "setting": "[5]", "result": "73% and 70%"}, {"measurement": "Population Hoechst High Intensity Objects (%)", "setting": "[5]", "result": 0, "unit": "%"}, {"measurement": "Population Membrane Permeable-Phenotype (%)", "setting": "[5]", "result": "5% and 8%"}, {"measurement": "Population Mitochondria Different-Phenotype (%)", "setting": "[5]", "result": 0, "unit": "%"}, {"measurement": "Population Mitotic Cells (%)", "setting": "[5]", "result": "44% and 29%"}, {"measurement": "Population Normal (%)", "setting": "[5]", "result": "99% and 100%"}, {"measurement": "Population Pyknosed Nuclei (%)", "setting": "[5]", "result": "11% and 12%"}, {"measurement": "Population Tubulin-Different-Phenotype (%)", "setting": "[5]", "result": "4% and 7%"}, {"measurement": "Total Cell Count", "setting": "[5]", "result": "158 and 187"}, {"measurement": "Population Apoptotic (%)", "setting": "[6]", "result": "54% and 46%"}, {"measurement": "Population Fragmented Nuclei (%)", "setting": "[6]", "result": "7% and 14%"}, {"measurement": "Population Healthy Nuclei (%)", "setting": "[6]", "result": "86% and 76%"}, {"measurement": "Population Hoechst High Intensity Objects (%)", "setting": "[6]", "result": 0, "unit": "%"}, {"measurement": "Population Membrane Permeable-Phenotype (%)", "setting": "[6]", "result": "3% and 2%"}, {"measurement": "Population Mitochondria Different-Phenotype (%)", "setting": "[6]", "result": 0, "unit": "%"}, {"measurement": "Population Mitotic Cells (%)", "setting": "[6]", "result": "45% and 53%"}, {"measurement": "Population Normal (%)", "setting": "[6]", "result": 100, "unit": "%"}, {"measurement": "Population Pyknosed Nuclei (%)", "setting": "[6]", "result": "5% and 9%"}, {"measurement": "Population Tubulin-Different-Phenotype (%)", "setting": "[6]", "result": "4% and 3%"}, {"measurement": "Total Cell Count", "setting": "[6]", "result": "188 and 164"}]}]}
